Experiments:
Histone deacetylase 8 = biological target: T1, Histone deacetylase 8 (Homo sapiens, UniProt Q9BY41); test: Inhibition of HDAC8 after 45 mins by microplate fluorometric analysis
T1 sequence (Q9BY41 whole entry): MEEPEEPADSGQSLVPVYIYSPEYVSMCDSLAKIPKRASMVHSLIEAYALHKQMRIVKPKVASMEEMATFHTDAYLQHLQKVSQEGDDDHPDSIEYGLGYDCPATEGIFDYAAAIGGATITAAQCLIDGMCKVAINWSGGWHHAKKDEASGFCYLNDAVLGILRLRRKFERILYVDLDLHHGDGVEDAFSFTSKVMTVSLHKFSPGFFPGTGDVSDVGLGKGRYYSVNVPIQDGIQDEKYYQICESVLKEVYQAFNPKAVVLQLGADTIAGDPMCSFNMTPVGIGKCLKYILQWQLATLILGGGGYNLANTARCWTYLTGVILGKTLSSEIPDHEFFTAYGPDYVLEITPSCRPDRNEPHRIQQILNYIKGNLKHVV

[1] = biological target: 72 kDa type IV collagenase (Homo sapiens, UniProt P08253); test: Inhibition of MMP2 using BML-P125-9090 as substrate after 30 mins by microplate reader analysis
Method in brief: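 Colorimetric kit assay. Enzyme and inhibitor were preincubated 30 min at 37 °C in assay buffer equilibrated to 37 °C. Substrate was then added to start the reaction. A412 was read continuously at 1 min intervals for 10 min. IC50 was derived from the readings.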

Sequence of 72 kDa type IV collagenase (P08253 whole entry): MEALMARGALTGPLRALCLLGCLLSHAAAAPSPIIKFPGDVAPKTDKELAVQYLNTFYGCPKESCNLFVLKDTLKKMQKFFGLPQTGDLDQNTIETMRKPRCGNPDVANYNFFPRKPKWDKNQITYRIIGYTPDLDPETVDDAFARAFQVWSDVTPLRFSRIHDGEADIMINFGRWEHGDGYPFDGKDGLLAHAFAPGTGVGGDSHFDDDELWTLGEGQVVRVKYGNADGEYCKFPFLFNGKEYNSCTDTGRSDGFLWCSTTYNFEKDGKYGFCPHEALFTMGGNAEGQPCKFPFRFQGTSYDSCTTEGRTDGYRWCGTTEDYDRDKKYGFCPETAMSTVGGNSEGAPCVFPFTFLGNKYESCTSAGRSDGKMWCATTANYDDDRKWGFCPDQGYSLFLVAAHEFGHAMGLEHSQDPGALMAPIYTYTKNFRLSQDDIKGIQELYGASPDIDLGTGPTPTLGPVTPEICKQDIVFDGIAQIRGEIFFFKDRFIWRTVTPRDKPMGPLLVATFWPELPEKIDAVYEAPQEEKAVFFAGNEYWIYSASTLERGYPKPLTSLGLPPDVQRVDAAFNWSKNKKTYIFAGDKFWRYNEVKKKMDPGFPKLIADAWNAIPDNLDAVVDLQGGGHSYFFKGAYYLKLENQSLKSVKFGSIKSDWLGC

IC50 (Histone deacetylase 8) | IC50 [1] | Structure (SMILES)
> 1000 µM | 83.7 µM | COC(=O)[C@H](Cc1ccc(OCc2ccccc2)cc1)NC(=O)c1ccc(C)cc1
> 1000 µM | 10.7 µM | COC(=O)[C@H](Cc1ccc(OCc2ccccc2)cc1)NS(=O)(=O)c1ccc(C)cc1
962 µM | 6.3 µM | COC(=O)[C@H](Cc1ccc(OCCc2ccccc2)cc1)NS(=O)(=O)c1ccc(C)cc1
> 1000 µM | 8.1 µM | Cc1ccc(C(=O)N[C@@H](Cc2ccc(OCc3ccccc3)cc2)C(=O)O)cc1
47.2 µM | 1.4 µM | CS(=O)(=O)N[C@@H](Cc1ccc(OCc2ccccc2)cc1)C(=O)O
505 µM | 2.5 µM | Cc1ccc(S(=O)(=O)N[C@@H](Cc2ccc(OCc3ccccc3)cc2)C(=O)O)cc1
> 1000 µM | 0.27 µM | Cc1ccc(S(=O)(=O)N[C@@H](Cc2ccc(OCCc3ccccc3)cc2)C(=O)O)cc1
9.3 µM | 1.7 µM | O=C(N[C@@H](Cc1ccc(OCc2ccccc2)cc1)C(=O)NO)c1ccccc1
30.7 µM | 0.46 µM | Cc1ccc(C(=O)N[C@@H](Cc2ccc(OCc3ccccc3)cc2)C(=O)NO)cc1
5.8 µM | 0.037 µM | CC(=O)N[C@@H](Cc1ccc(OCc2ccccc2)cc1)C(=O)NO
3.6 µM | 0.067 µM | CS(=O)(=O)N[C@@H](Cc1ccc(OCc2ccccc2)cc1)C(=O)NO
42.4 µM | 0.025 µM | Cc1ccc(S(=O)(=O)N[C@@H](Cc2ccc(OCc3ccccc3)cc2)C(=O)NO)cc1
52.5 µM | 3.9 µM | Cc1ccc(C(=O)N[C@@H](Cc2ccc(OCCc3ccccc3)cc2)C(=O)NO)cc1
9.5 µM | 0.029 µM | CS(=O)(=O)N[C@@H](Cc1ccc(OCCc2ccccc2)cc1)C(=O)NO
82.5 µM | 0.017 µM | Cc1ccc(S(=O)(=O)N[C@@H](Cc2ccc(OCCc3ccccc3)cc2)C(=O)NO)cc1

Further lines, the compound ahead of its results:

Structure (SMILES) | IC50 (Histone deacetylase 8) | IC50 [1]
COC(=O)[C@H](Cc1ccc(OCc2ccccc2)cc1)NC(=O)c1ccccc1 | > 1000 µM | 67.5 µM
COC(=O)[C@H](Cc1ccc(OCc2ccccc2)cc1)NC(C)=O | 872 µM | 27.6 µM
COC(=O)[C@H](Cc1ccc(OCc2ccccc2)cc1)NS(C)(=O)=O | 754 µM | 17.8 µM
COC(=O)[C@H](Cc1ccc(OCCc2ccccc2)cc1)NC(=O)c1ccccc1 | > 1000 µM | 74.6 µM
COC(=O)[C@H](Cc1ccc(OCCc2ccccc2)cc1)NC(=O)c1ccc(C)cc1 | > 1000 µM | 85.5 µM
COC(=O)[C@H](Cc1ccc(OCCc2ccccc2)cc1)NC(C)=O | 825 µM | 12.5 µM
COC(=O)[C@H](Cc1ccc(OCCc2ccccc2)cc1)NS(C)(=O)=O | > 1000 µM | 2.4 µM
O=C(N[C@@H](Cc1ccc(OCc2ccccc2)cc1)C(=O)O)c1ccccc1 | 111 µM | 9.8 µM
CC(=O)N[C@@H](Cc1ccc(OCc2ccccc2)cc1)C(=O)O | 36.9 µM | 3 µM
O=C(N[C@@H](Cc1ccc(OCCc2ccccc2)cc1)C(=O)O)c1ccccc1 | 253 µM | 7.6 µM
Cc1ccc(C(=O)N[C@@H](Cc2ccc(OCCc3ccccc3)cc2)C(=O)O)cc1 | 386 µM | 4.5 µM
CC(=O)N[C@@H](Cc1ccc(OCCc2ccccc2)cc1)C(=O)O | 121 µM | 0.75 µM
CS(=O)(=O)N[C@@H](Cc1ccc(OCCc2ccccc2)cc1)C(=O)O | 102 µM | 0.12 µM
O=C(N[C@@H](Cc1ccc(OCCc2ccccc2)cc1)C(=O)NO)c1ccccc1 | 27.8 µM | 0.9 µM
CC(=O)N[C@@H](Cc1ccc(OCCc2ccccc2)cc1)C(=O)NO | 14.4 µM | 0.013 µM
COc1ccc(S(=O)(=O)N(CC(=O)NO)CC(C)C)cc1 |  | 0.014 µM
